SMILES strings stand for the structures.

For orientation: IC50 means the midpoint of a concentration-inhibition curve. A high value points to lower potency.

The test system of data set [1] is HeLa. Nature of the data set: The compound was tested for its ability to enhance the cytotoxicity of ACNU toward HeLa S3 cells at 1 uM dose. It counts as functional, Homo sapiens. The method, boiled down:
(§1)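 HeLa S3 cervical tumour cells (AGAT activity 418 fmol/mg protein) pretreated with test compound for 2 h at 0.01, 0.1, 1 or 10 μM, then exposed to increasing ACNU concentrations. Cytotoxicity measured by a previously reported method. Dose-modifying factor = IC50 for ACNU alone divided by IC50 for compound pretreatment followed by ACNU.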

Data set [2] has as its system HeLa. Put plainly: The compound was tested for its ability to enhance the cytotoxicity of ACNU toward HeLa S3 cells at 0.1 uM dose. The format is functional, Homo sapiens. The method, boiled down:
as §1

Data set [3] can be described thus: The compound was tested for its ability to enhance the cytotoxicity of ACNU toward HeLa S3 cells at 10 uM dose; 'b' means toxicity appeared at this dose. It counts as cell-based. As to conditions: human. The method in brief: as §1
The test system of data set [4] is HeLa. Nature of the data set: The compound was tested for its ability to enhance the cytotoxicity of ACNU toward HeLa S3 cells at 0.01 uM dose. The format is functional, Homo sapiens. The method, boiled down: as §1
In data set [5] the test system is HeLa. Put plainly: The compound was tested for its ability to enhance the cytotoxicity of ACNU toward HeLa S3 cells at 10 uM dose. The format is functional, Homo sapiens. The method, boiled down: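 HeLa S3 cervical tumour cells (AGAT activity 418 fmol/mg protein) pretreated 2 h with test compound […], then exposed to increasing ACNU concentrations. Dose-modifying factor = IC50 for ACNU alone divided by IC50 for compound pretreatment followed by ACNU.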

The target in data set [6] is T1, Methylated-DNA--protein-cysteine methyltransferase (Homo sapiens, UniProt P16455).
T1 sequence (P16455 whole entry): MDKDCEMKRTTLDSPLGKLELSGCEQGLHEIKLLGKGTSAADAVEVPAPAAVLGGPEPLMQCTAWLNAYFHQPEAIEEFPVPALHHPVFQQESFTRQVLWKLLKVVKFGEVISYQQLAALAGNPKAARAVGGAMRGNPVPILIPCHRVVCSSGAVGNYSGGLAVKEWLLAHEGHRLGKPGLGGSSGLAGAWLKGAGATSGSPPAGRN
Put plainly: In vitro inhibitory activity against human O6-alkylguanine-DNA alkyltransferase (AGAT).

On to `Nc1nc(N)c([N+](=O)[O-])c(OCc2ccccc2F)n1`, for which the Dose-modifying factor in data set [1] was 1.1; in data set [2], 1; in data set [3], “Toxicity appeared at this dose”.
In the same order, the values of `Nc1nc(N)c([N+](=O)[O-])c(OCc2cccc(F)c2)n1` are 4.8, 1.2 and “Toxicity appeared at this dose”.
Take `Nc1nc(N)c(N=O)c(OCc2ccc(F)cc2)n1`: the Dose-modifying factor in data set [4] is 1.4; in data set [1], 9.2; in data set [2], 5.8; in data set [3], “Toxicity appeared at this dose”.
Consider `Nc1nc(OCc2ccccc2)c2nc[nH]c2n1` [6-O-BENZYLGUANINE], for which the Dose-modifying factor was 4.4 in data set [1], 1.3 in data set [2] and 7.6 in data set [5].
`Nc1nc(N)c([N+](=O)[O-])c(OCc2ccc(F)cc2)n1`: the Dose-modifying factor in data set [1] is 5.1; in data set [2], 1.5; in data set [3], “Toxicity appeared at this dose”.
In the same order, the values of `Nc1nc(N)c([N+](=O)[O-])c(OCc2ccccn2)n1` are 1, 1 and “Toxicity appeared at this dose”.
As to `Nc1nc(N)c(N=O)c(OCc2ccncc2)n1`, the Dose-modifying factor in data set [4] was 1; in data set [1], 7.3; in data set [2], 2.9; in data set [3], “Toxicity appeared at this dose”.
Take `Nc1nc(N)c([N+](=O)[O-])c(OCc2ccncc2)n1`: the results for the Dose-modifying factor in data set [1], in data set [2] and in data set [3] were 3.9, 1.2 and “Toxicity appeared at this dose”, respectively.
As to `Nc1nc(N)c(N=O)c(OCc2ccccc2)n1`, 0.13 µM corresponded to half-maximal inhibition in data set [6] (IC50). Further, the values for the Dose-modifying factor in data set [4], in data set [1] and in data set [2] were 1.2, 8.8 and 4.3, respectively.
With `Nc1nc(N)c([N+](=O)[O-])c(OCc2ccccc2)n1`, the results for the Dose-modifying factor in data set [1], in data set [2] and in data set [3] were 4, 1.2 and “Toxicity appeared at this dose”, respectively.
In data set [6], `Nc1cc(OCc2ccccc2)nc(N)n1` returned an IC50 of 170 µM. In addition, the Dose-modifying factor in data set [5] was 1.
On to `Nc1nc(N)c([N+](=O)[O-])c(OCc2cccnc2)n1`, for which the Dose-modifying factor in data set [1] is listed as 3.6; in data set [2], 1.2; in data set [3], “Toxicity appeared at this dose”.

These data come from ChEMBL document CHEMBL1131470, “Inhibition of human O6-alkylguanine-DNA alkyltransferase and potentiation of the cytotoxicity of chloroethylnitrosourea by 4(6)-(benzyloxy)-2,6(4)-diamino-5-(nitro or nitroso)pyrimidine derivatives and analogues” (J Med Chem, 1998).
